Measurements: ChEMBL document CHEMBL4393705, “New chalcone-sulfonamide hybrids exhibiting anticancer and antituberculosis activity” (Eur J Med Chem, 2019)

How the values were obtained:
HCC 2998 = assay: Anticancer activity against human HCC2998 cells assessed as cell growth inhibition measured after 48 hrs by SRB assay; format: functional; conditions: HCC 2998, 48 h
Outline: (§1)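 NCI-60 five-dose screen at 100, 10, 1.0, 0.1 and 0.01 µM final. Cells in RPMI-1640 with 5% FBS and 2 mM glutamine were seeded 24 h ahead at 37°C, 5% CO2. Compound exposure was 48 h, followed by TCA fixation and SRB staining, read at 515 nm. GI50 is the concentration giving 50% lower net protein increase than control, using time-zero plates.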

HL-60 = assay: Anticancer activity against human HL60 cells assessed as cell growth inhibition measured after 48 hrs by SRB assay; format: functional; conditions: HL-60, 48 h; for CC50: read-out: LC50 (the source's name); outline: as §1
EKVX = assay: Anticancer activity against human EKVX cells assessed as cell growth inhibition measured after 48 hrs by SRB assay; format: functional; outline: as §1
HOP-62 = assay: Anticancer activity against human HOP62 cells assessed as cell growth inhibition measured after 48 hrs by SRB assay; format: functional; conditions: HOP-62, 48 h; outline: as §1
NCI-H226 = assay: Anticancer activity against human NCI-H226 cells assessed as cell growth inhibition measured after 48 hrs by SRB assay; format: functional; conditions: NCI-H226, 48 h; for CC50: read-out: LC50 (the source's name); outline: as §1
NCI-H322M = assay: Anticancer activity against human NCI-H322M cells assessed as cell growth inhibition measured after 48 hrs by SRB assay; format: functional; outline: as §1
NCI-H460 = assay: Anticancer activity against human NCI-H460 cells assessed as cell growth inhibition measured after 48 hrs by SRB assay; format: functional; conditions: NCI-H460, 48 h; outline: as §1
NCI-H522 = assay: Anticancer activity against human NCI-H522 cells assessed as cell growth inhibition measured after 48 hrs by SRB assay; format: functional; conditions: NCI-H522, 48 h; for CC50: read-out: LC50 (the source's name); outline: as §1
HCT-116 = assay: Anticancer activity against human HCT116 cells assessed as cell growth inhibition measured after 48 hrs by SRB assay; format: functional; conditions: HCT-116, 48 h; outline: as §1
SW-620 = assay: Anticancer activity against human SW620 cells assessed as cell growth inhibition measured after 48 hrs by SRB assay; format: functional; conditions: SW-620, 48 h; for CC50: read-out: LC50 (the source's name)
Outline: (§2)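 NCI 60-cell screen, five-dose mode at 100, 10, 1.0, 0.1 and 0.01 µM. Cells grown in RPMI-1640 with 5% FBS and 2 mM L-glutamine, seeded and held 24 h at 37°C, 5% CO2, then exposed for 48 h. Fixed with cold TCA (10% final), stained with 0.4% SRB and read at 515 nm. Time-zero plates were used. GI50 is the concentration giving 50% lower net protein increase than control.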

SF-268 = assay: Anticancer activity against human SF268 cells assessed as cell growth inhibition measured after 48 hrs by SRB assay; format: functional; conditions: SF-268, 48 h; outline: as §1
SF-295 = assay: Anticancer activity against human SF295 cells assessed as cell growth inhibition measured after 48 hrs by SRB assay; format: functional; conditions: SF-295, 48 h; outline: as §1
LOX IMVI = assay: Anticancer activity against human LOXIMVI cells assessed as cell growth inhibition measured after 48 hrs by SRB assay; format: functional; outline: as §1
SK-MEL-5 = assay: Anticancer activity against human SK-MEL-5 cells assessed as cell growth inhibition measured after 48 hrs by SRB assay; format: functional; conditions: SK-MEL-5, 48 h; for CC50: read-out: LC50 (the source's name); outline: as §2
OVCAR-3 = assay: Anticancer activity against human OVCAR3 cells assessed as cell growth inhibition measured after 48 hrs by SRB assay; format: functional; conditions: OVCAR-3, 48 h; outline: as §1
OVCAR-4 = assay: Anticancer activity against human OVCAR4 cells assessed as cell growth inhibition measured after 48 hrs by SRB assay; format: functional; conditions: OVCAR-4, 48 h; outline: as §1
OVCAR-5 = assay: Anticancer activity against human OVCAR5 cells assessed as cell growth inhibition measured after 48 hrs by SRB assay; format: functional; conditions: OVCAR-5, 48 h; for CC50: read-out: LC50 (the source's name); outline: as §1
NCI/ADR-RES = assay: Anticancer activity against human NCI/ADR-RES cells assessed as cell growth inhibition measured after 48 hrs by SRB assay; format: functional; outline: as §1
A498 = assay: Anticancer activity against human A498 cells assessed as cell growth inhibition measured after 48 hrs by SRB assay; format: functional; conditions: A498, 48 h; for CC50: read-out: LC50 (the source's name); outline: as §1
ACHN = assay: Anticancer activity against human ACHN cells assessed as cell growth inhibition measured after 48 hrs by SRB assay; format: functional; conditions: for CC50: read-out: LC50 (the source's name); outline: as §1
CAKI-1 = assay: Anticancer activity against human Caki1 cells assessed as cell growth inhibition measured after 48 hrs by SRB assay; format: functional; conditions: CAKI-1, 48 h; outline: as §1
RXF 393 = assay: Anticancer activity against human RXF393 cells assessed as cell growth inhibition measured after 48 hrs by SRB assay; format: functional; conditions: RXF 393, 48 h; outline: as §1
SN12C = assay: Anticancer activity against human SN12C cells assessed as cell growth inhibition measured after 48 hrs by SRB assay; format: functional; outline: as §2
TK-10 = assay: Anticancer activity against human TK10 cells assessed as cell growth inhibition measured after 48 hrs by SRB assay; format: functional; conditions: TK-10, 48 h; for CC50: read-out: LC50 (the source's name); outline: as §2
UO-31 = assay: Anticancer activity against human UO31 cells assessed as cell growth inhibition measured after 48 hrs by SRB assay; format: functional; conditions: UO-31, 48 h; for CC50: read-out: LC50 (the source's name); outline: as §2
DU-145 = assay: Anticancer activity against human DU145 cells assessed as cell growth inhibition measured after 48 hrs by SRB assay; format: functional; conditions: DU-145, 48 h; outline: as §1
Hs-578T = assay: Anticancer activity against human Hs578T cells assessed as cell growth inhibition measured after 48 hrs by SRB assay; format: functional; outline: as §1
BT-549 = assay: Anticancer activity against human BT549 cells assessed as cell growth inhibition measured after 48 hrs by SRB assay; format: functional; conditions: BT-549, 48 h; outline: as §1
T47D = assay: Anticancer activity against human T47D cells assessed as cell growth inhibition measured after 48 hrs by SRB assay; format: functional; outline: as §2
NIH3T3 = assay: Cytotoxicity against mouse 3T3 cells assessed as cell viability measured after 48 hrs by MTT assay; format: cell-based; conditions: nih3t3, 48 h
Outline: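 3T3 fibroblasts in DMEM with 10% FBS and penicillin-streptomycin, seeded at 10^4 cells/well 24 h prior. Exposed 48 h to two-fold serial dilutions from a 100 mg/mL DMSO stock. MTT (5 mg/mL in PBS) added for 1.5 h, formazan dissolved in DMSO, read at 530 nm. Duplicate runs on different days. Value interpolated between DMSO (100%) and cycloheximide (0%) controls.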

COc1ccc(C(=O)/C=C/c2ccc(Cl)cc2)cc1S(N)(=O)=O
GI50 (HCC 2998): 1.78 µM | LC50 (HCC 2998): 7.48 µM | GI50 (HL-60): 3.08 µM | CC50 (HL-60): > 100 µM | GI50 (EKVX): 4.56 µM | LC50 (concentration killing 50% of cells) (EKVX): 50.5 µM | GI50 (HOP-62): 2.51 µM | LC50 (HOP-62): 31.2 µM | GI50 (NCI-H226): 3.66 µM | CC50 (NCI-H226): 95.7 µM | GI50 (NCI-H322M): 2.04 µM | LC50 (NCI-H322M): 28.8 µM | GI50 (NCI-H460): 2.58 µM | LC50 (concentration causing 50% net cell kill) (NCI-H460): 30 µM | GI50 (NCI-H522): 1.93 µM | CC50 (NCI-H522): 12.1 µM | GI50 (HCT-116): 1.36 µM | LC50 (concentration killing 50% of cells present at start) (HCT-116): 5.36 µM | GI50 (SW-620): 1.76 µM | CC50 (SW-620): 8.45 µM | GI50 (SF-268): 3.13 µM | LC50 (concentration giving 50% net cell kill) (SF-268): 38.3 µM | GI50 (SF-295): 3.04 µM | LC50 (SF-295): 31.9 µM | GI50 (LOX IMVI): 1.28 µM | LC50 (concentration giving 50% net cell kill) (LOX IMVI): 5.47 µM | GI50 (SK-MEL-5): 5.69 µM | CC50 (SK-MEL-5): 42.7 µM | GI50 (OVCAR-3): 2.04 µM | LC50 (OVCAR-3): 9.7 µM | GI50 (OVCAR-4): 3.47 µM | LC50 (OVCAR-4): 40.4 µM | GI50 (OVCAR-5): 3.08 µM | CC50 (OVCAR-5): 44.9 µM | GI50 (NCI/ADR-RES): 3.64 µM | LC50 (NCI/ADR-RES): > 100 µM | GI50 (A498): 10.4 µM | CC50 (A498): 47.1 µM | GI50 (ACHN): 1.94 µM | CC50 (ACHN): 8.75 µM | GI50 (CAKI-1): 2.72 µM | LC50 (CAKI-1): 32.5 µM | GI50 (RXF 393): 1.98 µM | LC50 (concentration causing 50% net cell kill) (RXF 393): 7.96 µM | GI50 (SN12C): 2.72 µM | LC50 (concentration giving 50% net cell kill) (SN12C): 31.5 µM | GI50 (TK-10): 2.47 µM | CC50 (TK-10): 27.5 µM | GI50 (UO-31): 1.89 µM | CC50 (UO-31): 22 µM | GI50 (DU-145): 3.42 µM | LC50 (DU-145): 36.3 µM | GI50 (Hs-578T): 3.28 µM | LC50 (Hs-578T): > 100 µM | GI50 (BT-549): 2.29 µM | LC50 (BT-549): 27.3 µM | GI50 (T47D): 3.2 µM | LC50 (T47D): 59 µM | LC50 (NIH3T3): 4.1 µM

COc1ccc(C(=O)/C=C/c2ccc(Cl)cc2)cc1S(=O)(=O)Nc1c(N)nc(SC)[nH]c1=O
GI50 (HCC 2998): 1.92 µM | LC50 (HCC 2998): 6.5 µM | GI50 (HL-60): 3.2 µM | CC50 (HL-60): > 100 µM | GI50 (EKVX): 3.94 µM | LC50 (concentration killing 50% of cells) (EKVX): 80.3 µM | GI50 (HOP-62): 1.81 µM | LC50 (HOP-62): 8.7 µM | GI50 (NCI-H226): 2.34 µM | CC50 (NCI-H226): 52.9 µM | GI50 (NCI-H322M): 2.38 µM | LC50 (NCI-H322M): 28 µM | GI50 (NCI-H460): 2.49 µM | LC50 (concentration causing 50% net cell kill) (NCI-H460): 29.1 µM | GI50 (NCI-H522): 1.88 µM | CC50 (NCI-H522): 8.83 µM | GI50 (HCT-116): 1.56 µM | LC50 (concentration killing 50% of cells present at start) (HCT-116): 5.55 µM | GI50 (SW-620): 1.58 µM | CC50 (SW-620): 28.3 µM | GI50 (SF-268): 2.69 µM | LC50 (concentration giving 50% net cell kill) (SF-268): 36.1 µM | GI50 (SF-295): 2.72 µM | LC50 (SF-295): 34.7 µM | GI50 (LOX IMVI): 1.63 µM | LC50 (concentration giving 50% net cell kill) (LOX IMVI): 6.34 µM | GI50 (SK-MEL-5): 2.72 µM | CC50 (SK-MEL-5): 32 µM | GI50 (OVCAR-3): 1.94 µM | LC50 (OVCAR-3): 8 µM | GI50 (OVCAR-4): 4.5 µM | LC50 (OVCAR-4): 43.6 µM | GI50 (OVCAR-5): 2.83 µM | CC50 (OVCAR-5): 38.2 µM | GI50 (NCI/ADR-RES): 40.1 µM | LC50 (NCI/ADR-RES): > 100 µM | GI50 (A498): 10.6 µM | CC50 (A498): 47.6 µM | GI50 (ACHN): 3.23 µM | CC50 (ACHN): 36.5 µM | GI50 (CAKI-1): 3.83 µM | LC50 (CAKI-1): 79.5 µM | GI50 (RXF 393): 1.6 µM | LC50 (concentration causing 50% net cell kill) (RXF 393): 6.67 µM | GI50 (SN12C): 3.45 µM | LC50 (concentration giving 50% net cell kill) (SN12C): 73.4 µM | GI50 (TK-10): 2.98 µM | CC50 (TK-10): 32.3 µM | GI50 (UO-31): 1.89 µM | CC50 (UO-31): 12.9 µM | GI50 (DU-145): 3.58 µM | LC50 (DU-145): 33.9 µM | GI50 (Hs-578T): 3.56 µM | LC50 (Hs-578T): > 100 µM | GI50 (BT-549): 1.63 µM | LC50 (BT-549): 6.17 µM | GI50 (T47D): 2.45 µM | LC50 (T47D): 38.8 µM | LC50 (NIH3T3): 13 µM
